# Test results reported in ChEMBL document CHEMBL1157665, “Novel 4-thiazolidinone derivatives as potential antifungal and antibacterial drugs” (2010).
# Key:
# Aspergillus versicolor [1] = experiment: Antifungal activity against Aspergillus versicolor ATCC 11730 after 72 hrs by serial dilution method; assay type: functional; conditions: ATCC 11730, 72 h
# In short: (§1)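 Fungi were kept on malt agar at 4 °C and sub-cultured monthly. Spores were washed off the agar with sterile 0.85% saline containing 0.1% Tween 80 (v/v). Modified microdilution in 96-well plates. MIC is the lowest concentration with no visible growth under the binocular microscope. Inoculum checked on malt agar for contamination and validity.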
# Bacillus cereus [2] = experiment: Antibacterial activity against Bacillus cereus clinical isolate after 72 hrs by serial sub-cultivation method; assay type: functional
# In short: (§2)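 MBC was found by serial sub-cultivation of 2 µl from the MIC wells into plates holding 100 µl broth per well, then incubation for 72 h. MBC is the lowest concentration with no visible growth, i.e. 99.5% killing of the original inoculum. Bacterial inoculum was 1.0 × 10^4 cfu per well in LB broth. Duplicate, repeated three times.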
# Salmonella typhimurium [3] = experiment: Antibacterial activity against Salmonella Typhimurium ATCC 13311 after 72 hrs by serial sub-cultivation method; assay type: functional, Salmonella enterica subsp. enterica serovar Typhimurium; conditions: Salmonella enterica, ATCC 13311, 72 h; in short: as §2
# Aspergillus niger [4] = experiment: Antifungal activity against Aspergillus niger ATCC 6275 after 72 hrs by serial dilution method; assay type: functional; conditions: ATCC 6275, 72 h; in short: as §1
# Aspergillus fumigatus [5] = experiment: Antifungal activity against Aspergillus fumigatus plant isolate after 72 hrs by serial sub-cultivation method
# Pseudomonas aeruginosa [6] = experiment: Antibacterial activity against Pseudomonas aeruginosa ATCC 27853 after 72 hrs by serial sub-cultivation method; assay type: functional; conditions: ATCC 27853, 72 h; in short: as §2
# Listeria monocytogenes [7] = experiment: Antibacterial activity against Listeria monocytogenes NCTC 7973 after 72 hrs by serial sub-cultivation method; assay type: functional; conditions: NCTC 7973, 72 h; in short: as §2
# Pseudomonas aeruginosa [8] = experiment: Antibacterial activity against Pseudomonas aeruginosa ATCC 27853 after 24 hrs; assay type: functional; conditions: ATCC 27853, 24 h
# In short: (§3)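 Broth microdilution MIC in 96-well plates. Compounds in LB broth with bacterial inoculum of 1.0 × 10^4 cfu per well, from suspensions adjusted with sterile saline to 1.0 × 10⁵ CFU/ml. Incubated 24 h at […] as printed. MIC taken as the lowest concentration with no visible growth under the binocular microscope. OD at 655 nm also read against blank. Streptomycin and ampicillin as positive controls. Duplicate, repeated three times.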
# Aspergillus versicolor [9] = experiment: Antifungal activity against Aspergillus versicolor ATCC 11730 after 72 hrs by serial sub-cultivation method; assay type: functional; conditions: ATCC 11730, 72 h
# In short: (§4)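 MFC was found by serial sub-cultivation of 2 µl into plates holding 100 µl broth per well, then incubation 72 h at 28 °C. MFC is the lowest concentration with no visible growth, taken as 99.5% killing of the original inoculum. Spore inocula came from malt agar cultures washed with 0.85% saline and 0.1% Tween 80.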
# Talaromyces funiculosus [10] = experiment: Antifungal activity against Penicillium funiculosum ATCC 36839 after 72 hrs by serial sub-cultivation method; assay type: functional; conditions: ATCC 36839, 72 h; in short: as §4
# Trichoderma viride [11] = experiment: Antifungal activity against Trichoderma viride IAM 5061 after 72 hrs by serial dilution method; assay type: functional; conditions: IAM 5061, 72 h; in short: as §1
# Aspergillus flavus [12] = experiment: Antifungal activity against Aspergillus flavus ATCC 9643 after 72 hrs by serial dilution method; assay type: functional; conditions: ATCC 9643, 72 h; in short: as §1
# Fulvia fulva [13] = experiment: Antifungal activity against Fulvia fulva TK 5318 after 72 hrs by serial sub-cultivation method; assay type: functional; conditions: TK 5318, 72 h; in short: as §4
# Talaromyces funiculosus [14] = experiment: Antifungal activity against Penicillium funiculosum ATCC 36839 after 72 hrs by serial dilution method; assay type: functional; conditions: ATCC 36839, 72 h; in short: as §1
# Trichoderma viride [15] = experiment: Antifungal activity against Trichoderma viride IAM 5061 after 72 hrs by serial sub-cultivation method; assay type: functional; conditions: IAM 5061, 72 h; in short: as §4
# Fulvia fulva [16] = experiment: Antifungal activity against Fulvia fulva TK 5318 after 72 hrs by serial dilution method; assay type: functional; conditions: TK 5318, 72 h; in short: as §1
# Listeria monocytogenes [17] = experiment: Antibacterial activity against Listeria monocytogenes NCTC 7973 after 24 hrs; assay type: functional; conditions: NCTC 7973, 24 h; in short: as §3
# Proteus mirabilis [18] = experiment: Antibacterial activity against Proteus mirabilis after 24 hrs; assay type: functional; in short: as §3
# Penicillium ochrochloron [19] = experiment: Antifungal activity against Penicillium ochrochloron ATCC 9112 after 72 hrs by serial sub-cultivation method; assay type: functional; conditions: ATCC 9112, 72 h; in short: as §4
# Proteus mirabilis [20] = experiment: Antibacterial activity against Proteus mirabilis after 72 hrs by serial sub-cultivation method; assay type: functional; in short: as §2
# Aspergillus flavus [21] = experiment: Antifungal activity against Aspergillus flavus ATCC 9643 after 72 hrs by serial sub-cultivation method; assay type: functional; conditions: ATCC 9643, 72 h; in short: as §4
# Escherichia coli [22] = experiment: Antibacterial activity against Escherichia coli ATCC 35210 after 24 hrs; assay type: functional; conditions: ATCC 35210, 24 h; in short: as §3
# Bacillus cereus [23] = experiment: Antibacterial activity against Bacillus cereus clinical isolate after 24 hrs; assay type: functional; in short: as §3
# Aspergillus niger [24] = experiment: Antifungal activity against Aspergillus niger ATCC 6275 after 72 hrs by serial sub-cultivation method; assay type: functional; conditions: ATCC 6275, 72 h; in short: as §4
# Aspergillus fumigatus [25] = experiment: Antifungal activity against Aspergillus fumigatus plant isolate after 72 hrs by serial dilution method
# Escherichia coli [26] = experiment: Antibacterial activity against Escherichia coli ATCC 35210 after 72 hrs by serial sub-cultivation method; assay type: functional; conditions: ATCC 35210, 72 h; in short: as §2
# Micrococcus flavus [27] = experiment: Antibacterial activity against Micrococcus flavus ATCC 10240 after 24 hrs; assay type: functional; conditions: ATCC 10240, 24 h; in short: as §3
# Micrococcus flavus [28] = experiment: Antibacterial activity against Micrococcus flavus ATCC 10240 after 72 hrs by serial sub-cultivation method; assay type: functional; conditions: ATCC 10240, 72 h; in short: as §2
# Salmonella typhimurium [29] = experiment: Antibacterial activity against Salmonella Typhimurium ATCC 13311 after 24 hrs; assay type: functional, Salmonella enterica subsp. enterica serovar Typhimurium; conditions: Salmonella enterica, ATCC 13311, 24 h; in short: as §3
# Staphylococcus aureus [30] = experiment: Antibacterial activity against Staphylococcus aureus ATCC 6538 after 24 hrs; assay type: functional; conditions: ATCC 6538, 24 h; in short: as §3
# Staphylococcus aureus [31] = experiment: Antibacterial activity against Staphylococcus aureus ATCC 6538 after 72 hrs by serial sub-cultivation method; assay type: functional; conditions: ATCC 6538, 72 h; in short: as §2
# Penicillium ochrochloron [32] = experiment: Antifungal activity against Penicillium ochrochloron ATCC 9112 after 72 hrs by serial dilution method; assay type: functional; conditions: ATCC 9112, 72 h; in short: as §1
MIC (Aspergillus versicolor [1]),MIC (Aspergillus niger [4]),MIC (Pseudomonas aeruginosa [8]),MIC (Trichoderma viride [11]),MIC (Aspergillus flavus [12]),MIC (Talaromyces funiculosus [14]),MIC (Fulvia fulva [16]),MIC (Listeria monocytogenes [17]),MIC (Proteus mirabilis [18]),SMILES,MBC (Bacillus cereus [2]),MBC (Salmonella typhimurium [3]),MFC (Aspergillus fumigatus [5]),MBC (Pseudomonas aeruginosa [6]),MBC (Listeria monocytogenes [7]),MFC (Aspergillus versicolor [9]),MFC (Talaromyces funiculosus [10]),MFC (Fulvia fulva [13]),MFC (Trichoderma viride [15]),MFC (Penicillium ochrochloron [19]),MBC (Proteus mirabilis [20]),also measured
10.8 µM,16.1 µM,21.5 µM,10.8 µM,16.1 µM,10.8 µM,5.4 µM,21.5 µM,43 µM,O=C1N/C(=N/c2nc(C34CC5CC(CC(C5)C3)C4)cs2)S/C1=C\c1ccccc1[N+](=O)[O-],21.5 µM,43 µM,21.5 µM,43 µM,43 µM,16.1 µM,21.5 µM,10.8 µM,21.5 µM,21.5 µM,64.5 µM,MFC (Aspergillus flavus [21]): 21.5 µM; MIC (Escherichia coli [22]): 21.5 µM; MIC (Bacillus cereus [23]): 10.8 µM; MFC (Aspergillus niger [24]): 21.5 µM; MIC (Aspergillus fumigatus [25]): 10.8 µM; MBC (Escherichia coli [26]): 43 µM; MIC (Micrococcus flavus [27]): 21.5 µM; MBC (Micrococcus flavus [28]): 43 µM; MIC (Salmonella typhimurium [29]): 21.5 µM; MIC (Staphylococcus aureus [30]): 16.1 µM; MBC (Staphylococcus aureus [31]): 21.5 µM; MIC (Penicillium ochrochloron [32]): 10.8 µM
16.1 µM,10.8 µM,21.5 µM,10.8 µM,16.1 µM,21.5 µM,16.1 µM,21.5 µM,43 µM,O=C1N/C(=N/c2nc(C34CC5CC(CC(C5)C3)C4)cs2)S/C1=C\c1ccc([N+](=O)[O-])cc1,21.5 µM,21.5 µM,21.5 µM,43 µM,43 µM,21.5 µM,21.5 µM,21.5 µM,21.5 µM,21.5 µM,64.5 µM,MFC (Aspergillus flavus [21]): 21.5 µM; MIC (Escherichia coli [22]): 21.5 µM; MIC (Bacillus cereus [23]): 21.5 µM; MFC (Aspergillus niger [24]): 21.5 µM; MIC (Aspergillus fumigatus [25]): 16.1 µM; MBC (Escherichia coli [26]): 43 µM; MIC (Micrococcus flavus [27]): 21.5 µM; MBC (Micrococcus flavus [28]): 21.5 µM; MIC (Salmonella typhimurium [29]): 21.5 µM; MIC (Staphylococcus aureus [30]): 16.1 µM; MBC (Staphylococcus aureus [31]): 43 µM; MIC (Penicillium ochrochloron [32]): 16.1 µM
16.4 µM,11 µM,21.9 µM,11 µM,11 µM,11 µM,11 µM,21.9 µM,43.8 µM,O=C1N/C(=N/c2nc(C34CC5CC(CC(C5)C3)C4)cs2)S/C1=C\c1ccc(Cl)cc1,21.9 µM,43.8 µM,21.9 µM,43.8 µM,43.8 µM,21.9 µM,21.9 µM,16.4 µM,16.4 µM,21.9 µM,65.7 µM,MFC (Aspergillus flavus [21]): 21.9 µM; MIC (Escherichia coli [22]): 21.9 µM; MIC (Bacillus cereus [23]): 16.4 µM; MFC (Aspergillus niger [24]): 21.9 µM; MIC (Aspergillus fumigatus [25]): 11 µM; MBC (Escherichia coli [26]): 43.8 µM; MIC (Micrococcus flavus [27]): 11 µM; MBC (Micrococcus flavus [28]): 21.9 µM; MIC (Salmonella typhimurium [29]): 21.9 µM; MIC (Staphylococcus aureus [30]): 21.9 µM; MBC (Staphylococcus aureus [31]): 43.8 µM; MIC (Penicillium ochrochloron [32]): 16.4 µM
